# Laboratory results from ChEMBL document CHEMBL4350973, “CF2H, a Functional Group-Dependent Hydrogen-Bond Donor: Is It a More or Less Lipophilic Bioisostere of OH, SH, and CH3?” (J Med Chem, 2019).
# Assay: Lipophilicity, log P of the compound
# Assay type: physicochemical
# Details: octanol/water
# How it was run: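 Shake-flask partition between mutually pre-saturated octanol and water (at least 24 h pre-saturation). Compound dissolved at 10 mM in water-saturated octanol; water/octanol volume ratio set by preliminary runs according to polarity. Phases centrifuged 3000 rpm, 5 min; diluted octanol aliquot read by UV absorbance at λmax (range 0.2-1). Water concentration obtained by difference; log P from volume ratio; triplicates.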
row,logP,Compound
1,3.7,CCCc1ccccc1

# Assay: Octanol/water partition co-efficient, log P of compound by UV-spectrophotometry-based shake-flask method
# Assay type: physicochemical
# Details: not given
# How it was run: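 Shake-flask partition between octanol and water, each pre-saturated with the other phase for at least 24 h. Compound dissolved at 10 mM in water-saturated octanol; water/octanol volume ratio set from preliminary runs according to polarity. Phases centrifuged 3000 rpm, 5 min. Diluted octanol phase read by UV absorbance at λmax, absorbance kept within 0.2-1. Water concentration obtained by difference; log P from the volume ratio. Triplicates.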
row,Compound,logP
1,Cc1ccc(Br)cc1,2.91
2,Cc1ccc(C#N)cc1,2
3,COc1ccc(C)cc1,2.67
4,CN1C(=O)c2ccccc2C1=O,1.33
5,C[S+]([O-])c1ccc([N+](=O)[O-])cc1 (centres undefined),0.49
6,FC(F)c1ccc(Br)cc1,2.78
7,FC(F)c1ccccc1,2.4
8,N#Cc1ccc(C(F)F)cc1,1.75
9,O=[N+]([O-])c1ccc(C(F)F)cc1,2.12
10,C[S+]([O-])CCc1ccccc1 (centres undefined),0.63
11,O=S(=O)(CCc1ccccc1)C(F)F,1.87
12,O=[N+]([O-])c1ccc(S(=O)(=O)C(F)F)cc1,1.7
13,COCCc1ccccc1,2.23
14,CS(=O)(=O)CCc1ccccc1,0.82
15,CS(=O)(=O)c1ccc([N+](=O)[O-])cc1,0.61
16,Cc1ccc([N+](=O)[O-])cc1 [4-NITROTOLUENE],2.35
17,COC(=O)c1ccccc1 [METHYL BENZOATE],2.27
18,Cc1ccc(C)cc1 [P-XYLENE],3.08

# More lines, now with the values ahead:
row,logP,Compound
1,1.42,[O-][S+](CCc1ccccc1)C(F)F (centres undefined)
2,2.94,Cc1ccc(C(F)F)cc1
3,2.95,CSCCc1ccccc1
4,3.16,FC(F)OCCc1ccccc1
5,3.02,FC(F)CCc1ccccc1
6,1.37,O=[N+]([O-])c1ccc([S+]([O-])C(F)F)cc1 (centres undefined)
7,1.53,O=C1c2ccccc2C(=O)N1C(F)F
8,3.16,FC(F)SCCc1ccccc1
9,2.66,O=C(OC(F)F)c1ccccc1
10,2.61,COc1ccc(C(F)F)cc1
